Measured values reported in ChEMBL document CHEMBL5120856, “New salicylic acid derivatives, double inhibitors of glycolate oxidase and lactate dehydrogenase, as effective agents decreasing oxalate production” (Eur J Med Chem, 2022).
Calls of active or inactive are those of the source. No cut-off for these calls is given here.

How the values were obtained:
[1] = target: T1, 2-Hydroxyacid oxidase 1 (Mus musculus, UniProt Q9WU19); test: Inhibition of N-terminal His-tagged mouse recombinant glycolate oxidase expressed in Escherichia coli BL21 (DE3) cells using glycolate as substrate preincubated for 10 mins followed by substrate addition and measured after 10 mins by Amplex red and horseradish peroxidase based fluorescence assay
T1 sequence (Q9WU19 whole entry): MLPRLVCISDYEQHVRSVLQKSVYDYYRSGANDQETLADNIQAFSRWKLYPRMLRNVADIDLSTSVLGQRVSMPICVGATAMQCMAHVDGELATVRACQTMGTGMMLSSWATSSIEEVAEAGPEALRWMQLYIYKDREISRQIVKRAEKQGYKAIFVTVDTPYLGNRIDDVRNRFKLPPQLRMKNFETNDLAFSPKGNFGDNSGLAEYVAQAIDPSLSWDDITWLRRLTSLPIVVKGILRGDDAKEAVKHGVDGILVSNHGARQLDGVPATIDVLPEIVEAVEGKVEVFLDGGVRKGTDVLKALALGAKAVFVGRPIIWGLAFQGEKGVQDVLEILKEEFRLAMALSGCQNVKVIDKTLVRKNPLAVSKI

[2] = target: L-lactate dehydrogenase B chain (Homo sapiens, UniProt P07195); test: Inhibition of human recombinant LDHB using pyruvate as substrate preincubated for 10 mins followed by substrate addition and measured every 60 sec for 10 mins in the presence of NADH by fluorescence assay
Sequence of L-lactate dehydrogenase B chain (P07195 whole entry): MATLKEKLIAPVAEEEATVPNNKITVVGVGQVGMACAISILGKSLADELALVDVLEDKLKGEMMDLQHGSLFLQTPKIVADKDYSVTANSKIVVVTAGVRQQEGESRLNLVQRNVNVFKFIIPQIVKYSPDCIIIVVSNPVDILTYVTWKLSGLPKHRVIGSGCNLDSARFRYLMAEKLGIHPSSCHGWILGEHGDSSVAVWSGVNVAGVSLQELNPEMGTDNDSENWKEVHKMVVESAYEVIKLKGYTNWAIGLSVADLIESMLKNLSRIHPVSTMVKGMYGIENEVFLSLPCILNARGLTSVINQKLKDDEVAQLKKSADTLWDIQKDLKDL

[3] = target: T2, 2-Hydroxyacid oxidase 1 (Homo sapiens) (UniProt Q9UJM8); test: Reversible inhibition of N-terminal His-tagged human recombinant glycolate oxidase expressed in Escherichia coli BL21 (DE3) cells assessed as enzyme recovery using glycolate as substrate at 100 times of IC50 concentration preincubated for 30 mins followed by substrate addition and measured every 60 sec for 15 mins by jump-dilution based Amplex red and horseradish peroxidase fluorescence assay; settings: time 45.0 min
T2 sequence (whole entry): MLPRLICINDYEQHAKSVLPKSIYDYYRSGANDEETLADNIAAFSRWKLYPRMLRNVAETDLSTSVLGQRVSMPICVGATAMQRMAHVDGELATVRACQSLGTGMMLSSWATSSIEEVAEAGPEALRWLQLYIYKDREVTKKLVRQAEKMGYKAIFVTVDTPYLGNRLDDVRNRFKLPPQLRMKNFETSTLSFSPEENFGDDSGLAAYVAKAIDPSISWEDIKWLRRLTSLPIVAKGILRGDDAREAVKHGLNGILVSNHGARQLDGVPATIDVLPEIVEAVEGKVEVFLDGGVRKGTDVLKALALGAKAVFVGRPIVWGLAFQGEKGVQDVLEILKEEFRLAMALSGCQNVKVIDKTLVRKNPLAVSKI

[4] = species on record: Homo sapiens; test: Ratio of Ki for Non-competitive inhibition of human recombinant LDHB to Ki for non-competitive inhibition of human recombinant LDHA
[5] = tested on: Hepatocyte; test: Inhibition of GO/LDHA in hyperoxaluric-primary hepatocyte isolated from Agxt1 knockdown PH1 C57BL/6 mouse assessed as relative oxalate output at 10 uM measured at 48 hrs in the presence of glycolate relative to control; format: cell-based
Outline: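 Agxt1-/- mouse primary hepatocytes cultured with 5 mM glycolate, inhibitor at 10 μM; extracellular oxalate measured by colorimetric kit 24 and 48 h after inhibitor addition; relative oxalate = oxalate with inhibitor over oxalate without inhibitor; negative values mean below detection limit; mean of three/four replicates ± SD.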

[6] = tested on: Hepatocyte; test: Cytotoxicity against hyperoxaluric-primary hepatocyte isolated from Agxt1-knockdown PH1 C57BL/6 mouse assessed as cell death at 10 uM by MTS assay; format: toxicity, cell-based; settings: hepatocytes, Agxt1-knockdown PH1, 10 µM
Outline: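 Primary hepatocytes from Agxt1-/- (PH1, 5 mM glycolate), Grhpr-/- (PH2, 10 mM glycolate) or Hoga1-/- (PH3, 10 mM hydroxyproline) mice, incubated with inhibitor at 10 μM; viability followed through the oxalate assay by MTS tetrazolium method.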

IC50 [1]: 1800 nM | IC50 [2]: 200 nM | inhibition [3]: Active | Ratio [4]: 8
Structure (SMILES): N.N.O=C(O)c1cc(-c2ccc(CN(Cc3ccccc3)Cc3ccc(-c4ccc(O)c(C(=O)O)c4)o3)o2)ccc1O
fold change (FC) [5]: 0.76 | Activity [6]: Non-Toxic
